Results: ChEMBL document CHEMBL4406918, “Inhibitory Effects of Multivalent Polypeptides on the Proliferation and Metastasis of Breast Cancer Cells” (ACS Med Chem Lett, 2019)
The source made the active and inactive calls. No cut-off for these calls is given here.

Experiments:
[1] = system: 4T1; experiment: Antitumour activity against mouse 4T1 cells xenografted in BALB/c mouse assessed as reduction in number of lung tumor metastatic nodules at 10 mg/kg administered intratumorally and measured after 24 days by H and E staining based inverted optical microscopic method; format: functional, organism-based
In short: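 After 6 doses of 10 mg/kg to 4T1 tumour-bearing BALB/c mice (saline control), lungs were photographed whole and examined histopathologically for the number and size of metastatic nodules.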

[2] = system: 4T1; experiment: Inhibition of metastasis in mouse 4T1 cells assessed as formation of pseudopods at 0.2 mM incubated for 24 hrs by SEM analysis; format: functional, cell-based
In short: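 4T1 cells treated 24 h, then imaged by scanning electron microscopy for pseudopod formation. Dendrimers were tested at 0.2 mM and the reference at 10–5 mM.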

[3] = Toxicity in BALB/c mouse xenografted with mouse 4T1 cells assessed as change in blood urea nitrogen level at 10 mg/kg administered intratumorally and measured after 24 days; format: organism-based; conditions: in vivo, other, 576 h
[4] = system: 4T1; experiment: Antitumour activity against mouse 4T1 cells xenografted in BALB/c mouse assessed as increase in number of TUNEL positive cells at 10 mg/kg administered intratumorally and measured after 24 days by H and E staining based inverted optical microscopic method; format: functional, organism-based
In short: (§1)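 BALB/c mice bearing subcutaneous 4T1 tumours received 6 doses at 10 mg/kg body weight, matched for YSL monomer molar amount, with saline as control. Tumour sections were stained for H&E, CD31, Ki-67 and TUNEL. n = 5.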

[5] = system: 4T1; experiment: Induction of apoptosis in mouse 4T1 cells assessed as necrotic cells at 0.4 mM incubated for 24 hrs by Annexin V-FITC/PI based FACS analysis (reference value: 0.47%); format: functional
[6] = system: 4T1; experiment: Inhibition of cell migration in mouse 4T1 cells assessed as migration frequency at 0.2 mM incubated for 24 hrs by crystal violet staining based transwell assay relative to control; format: functional; parameters: scale not given: the % may be the effect or the level left
In short: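 4T1 cells, Transwell migration with 24 h exposure to 0.2 mM. Migration rate comes from counting cells on the bottom of the porous membrane. Mean ± SD, n = 3.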

[7] = Toxicity in BALB/c mouse xenografted with mouse 4T1 cells assessed as induction of morphological lesions in liver at 10 mg/kg administered intratumorally and measured after 24 days by H and E staining based inverted optical microscopic method; format: organism-based; conditions: in vivo, other, 576 h
[8] = system: 4T1; experiment: Inhibition of metastasis in mouse 4T1 cells assessed as shortening in actin filaments at 0.2 mM incubated for 24 hrs by Hoechst 33342 staining based confocal laser scanning microscopic method; format: functional, cell-based
In short: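 After 24 h treatment, 4T1 cells were stained with Alexa Fluor 488 phalloidin for F-actin and Hoechst 33342 for nuclei, then imaged by fluorescence microscopy to assess cytoskeleton and cell morphology.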

[9] = Toxicity in BALB/c mouse xenografted with mouse 4T1 cells assessed as induction of morphological lesions in heart at 10 mg/kg administered intratumorally and measured after 24 days by H and E staining based inverted optical microscopic method; format: organism-based; conditions: in vivo, other, 576 h
[10] = system: 4T1; experiment: Inhibition of metastasis in mouse 4T1 cells assessed as disruption in F-actin arrangement at 0.2 mM incubated for 24 hrs by Hoechst 33342 staining based confocal laser scanning microscopic method; format: functional, cell-based
In short: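 After 24 h at 0.2 mM, 4T1 cells were stained for F-actin with Alexa Fluor 488 phalloidin and for nuclei with Hoechst 33342, then imaged by fluorescence for cytoskeletal arrangement and cell morphology.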

[11] = system: 4T1; experiment: Antitumour activity against mouse 4T1 cells xenografted in BALB/c mouse assessed as increase in cytotoxic tumor cell death at 10 mg/kg administered intratumorally and measured after 24 days by H and E staining based inverted optical microscopic method; format: functional, organism-based; in short: as §1
[12] = system: 4T1; experiment: Induction of cell cycle arrest in mouse 4T1 cells assessed as accumulation at G0/G1 phase at 0.4 mM incubated for 24 hrs by PI staining based flow cytometric analysis (reference value: 37.78%); format: functional
[13] = system: 4T1; experiment: Induction of cell cycle arrest in mouse 4T1 cells assessed as accumulation at G2/M phase at 0.4 mM incubated for 24 hrs by PI staining based flow cytometric analysis (reference value: 19.82%); format: functional
[14] = Toxicity in BALB/c mouse xenografted with mouse 4T1 cells assessed as induction of morphological lesions in kidney at 10 mg/kg administered intratumorally and measured after 24 days by H and E staining based inverted optical microscopic method; format: organism-based; conditions: in vivo, other, 576 h
[15] = Toxicity in BALB/c mouse xenografted with mouse 4T1 cells assessed as induction of morphological lesions in spleen at 10 mg/kg administered intratumorally and measured after 24 days by H and E staining based inverted optical microscopic method; format: organism-based; conditions: in vivo, other, 576 h
[16] = Toxicity in BALB/c mouse xenografted with mouse 4T1 cells assessed as change in serum creatinine level at 10 mg/kg administered intratumorally and measured after 24 days; format: organism-based; conditions: in vivo, other, 576 h
[17] = system: 4T1; experiment: Induction of apoptosis in mouse 4T1 cells assessed as viable cells at 0.4 mM incubated for 24 hrs by Annexin V-FITC/PI based FACS analysis (reference value: 92.2%); format: functional; conditions: 4T1, 24 h, read-out: Activity
[18] = system: 4T1; experiment: Potency index, ratio of test compound effect to YSL effect for inhibition of cell migration in mouse 4T1 cells; format: functional
[19] = system: 4T1; experiment: Induction of apoptosis in mouse 4T1 cells at 0.4 mM incubated for 24 hrs by PI staining based inverted microscopic method; format: functional, cell-based
In short: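 Live–dead staining of 4T1 cells after 24 h exposure to 0.4 mM, read by PI staining. A 0.8 mM level was also examined.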

[20] = system: 4T1; experiment: Antiproliferative activity against mouse 4T1 cells at 0.1 mM incubated for 24 hrs by MTT assay; format: functional, cell-based
[21] = system: 4T1; experiment: Inhibition of cell migration in mouse 4T1 cells assessed as wound closure rate at 0.2 mM measured up to 36 hrs by inverted optical microscopic method based wound healing assay (reference value: 82%); format: functional; parameters: scale not given: the % may be the effect or the level left
[22] = system: Erythrocyte; experiment: Hemolytic activity in BALB/c mouse RBC at 3.2 mM incubated for 2 hrs by UV-Vis spectrophotometric analysis; format: ADME, cell-based; conditions: 3200 µM
In short: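 Hemolysis assay on red blood cells with dendrimers up to 3.2 mM. Result is expressed as hemolysis rate, with under 5% taken as acceptable.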

[23] = Stability in fetal bovine serum assessed as parent compound remaining measured after 12 hrs by RP-HPLC analysis; format: ADME, cell-free, Bos taurus; conditions: cattle, read-out: Stability
In short: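 Peptides incubated in serum, and the fraction of intact YSL was measured over time up to 12 h, including a 4 h point.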

[24] = system: 4T1; experiment: Induction of apoptosis in mouse 4T1 cells assessed as late apoptotic cells at 0.4 mM incubated for 24 hrs by Annexin V-FITC/PI based FACS analysis (reference value: 6.62%); format: functional
[25] = Toxicity in BALB/c mouse xenografted with mouse 4T1 cells assessed as change in body weight at 10 mg/kg administered intratumorally and measured after 24 days; format: organism-based; conditions: in vivo, other, 576 h
In short: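 BALB/c mice bearing subcutaneous 4T1 tumours received 6 doses of 10 mg/kg, with equal YSL-monomer molar amounts across compounds and saline as control. Tumour volume growth curves and body weights were tracked. Mean ± SD, n = 5.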

[26] = system: 4T1; experiment: Induction of cell cycle arrest in mouse 4T1 cells assessed as accumulation at S phase at 0.4 mM incubated for 24 hrs by PI staining based flow cytometric analysis (Rvb =42.35%); format: functional
[27] = target: Matrix metalloproteinase-9 (Mus musculus) (UniProt P41245); experiment: Residual MMP9 activity in mouse 4T1 cells at 0.2 mM incubated for 24 hrs by coomassie brilliant blue staining based gelatin zymography assay relative to control
Matrix metalloproteinase-9 (Mus musculus), sequence (P41245 whole entry): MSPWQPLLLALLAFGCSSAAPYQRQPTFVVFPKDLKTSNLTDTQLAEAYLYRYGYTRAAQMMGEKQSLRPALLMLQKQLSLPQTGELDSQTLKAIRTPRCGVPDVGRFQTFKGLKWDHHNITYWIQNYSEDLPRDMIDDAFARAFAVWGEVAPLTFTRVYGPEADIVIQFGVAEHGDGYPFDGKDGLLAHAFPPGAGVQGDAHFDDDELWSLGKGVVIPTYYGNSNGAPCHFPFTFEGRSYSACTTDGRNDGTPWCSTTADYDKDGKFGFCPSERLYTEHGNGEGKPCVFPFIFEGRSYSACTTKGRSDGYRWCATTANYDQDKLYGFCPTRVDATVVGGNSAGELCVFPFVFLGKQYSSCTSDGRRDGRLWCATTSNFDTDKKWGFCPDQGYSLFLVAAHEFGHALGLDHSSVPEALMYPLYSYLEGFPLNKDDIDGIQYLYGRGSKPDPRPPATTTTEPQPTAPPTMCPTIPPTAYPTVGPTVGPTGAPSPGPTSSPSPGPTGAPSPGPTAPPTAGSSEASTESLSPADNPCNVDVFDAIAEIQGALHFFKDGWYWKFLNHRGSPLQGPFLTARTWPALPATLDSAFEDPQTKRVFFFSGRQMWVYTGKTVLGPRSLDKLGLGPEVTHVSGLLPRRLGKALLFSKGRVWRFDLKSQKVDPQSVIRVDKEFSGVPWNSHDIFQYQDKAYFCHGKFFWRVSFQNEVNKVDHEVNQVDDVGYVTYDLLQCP

SMILES: COC(=O)[C@H](CCCCNC(=O)[C@H](CCCCNC(=O)[C@H](CCCCNC(=O)[C@H](CC(C)C)NC(=O)[C@H](CO)NC(=O)[C@@H](N)Cc1ccc(O)cc1)NC(=O)[C@H](CC(C)C)NC(=O)[C@H](CO)NC(=O)[C@@H](N)Cc1ccc(O)cc1)NC(=O)[C@H](CCCCNC(=O)[C@H](CC(C)C)NC(=O)[C@H](CO)NC(=O)[C@@H](N)Cc1ccc(O)cc1)NC(=O)[C@H](CC(C)C)NC(=O)[C@H](CO)NC(=O)[C@@H](N)Cc1ccc(O)cc1)NC(=O)[C@H](CCCCNC(=O)[C@H](CCCCNC(=O)[C@H](CC(C)C)NC(=O)[C@H](CO)NC(=O)[C@@H](N)Cc1ccc(O)cc1)NC(=O)[C@H](CC(C)C)NC(=O)[C@H](CO)NC(=O)[C@@H](N)Cc1ccc(O)cc1)NC(=O)[C@H](CCCCNC(=O)[C@H](CC(C)C)NC(=O)[C@H](CO)NC(=O)[C@@H](N)Cc1ccc(O)cc1)NC(=O)[C@H](CC(C)C)NC(=O)[C@H](CO)NC(=O)[C@@H](N)Cc1ccc(O)cc1
- Activity [1]: Active
- inhibition [2]: inactive
- Activity [3]: Non-Toxic
- Activity [4]: Active
- Activity [5]: 2.41%
- Activity [6]: 10%
- Activity [7]: Non-Toxic
- inhibition [8]: Active
- Activity [9]: Non-Toxic
- F-actin disruption (qualitative) [10]: Active
- Activity [11]: Active
- Activity [12]: 44.44%
- Activity [13]: 7.08%
- Activity [14]: Non-Toxic
- Activity [15]: Non-Toxic
- Activity [16]: Non-Toxic
- viability at 400 µM [17]: 37.5%
- Ratio [18]: 4.5
- Activity [19]: Active
- Activity [20]: inactive
- Activity [21]: 30%
- Activity [22]: Non-Toxic
- remaining at 12 h [23]: > 80%
- Activity [24]: 56.2%
- Activity [25]: Non-Toxic
- Activity [26]: 46.42%
- residual activity [27]: 34%
